Measurements: ChEMBL document CHEMBL5356993, “Novel pyrazolo[3,4-d]pyrimidine derivatives: design, synthesis, anticancer evaluation, VEGFR-2 inhibition, and antiangiogenic activity” (RSC Med Chem, 2023)

Tests used:
Type in all cases: functional
Details in all cases: read-out: GI
[1] = tested on: OVCAR-5; assay: Antiproliferative activity against human OVCAR-5 cells assessed as cell growth inhibition at 10 uM incubated for 48 hrs by SRB assay relative to control
Method in brief: (§1)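 Cells plated in 96-well plates at […] cells/well and preincubated 24 h at 37 °C, 5% CO2. Time-zero plates were TCA-fixed. Compound was diluted in medium with 50 µg/mL gentamicin and cells exposed for 48 h. Adherent cells fixed with 10% final TCA; suspension cells with 16% final TCA. Plates stained with 0.4% SRB in 1% acetic acid, dye solubilized in 10 mM Trizma, absorbance read at 515 nm. Percent growth calculated against time-zero and control.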

[2] = tested on: NCI-H322M; assay: Antiproliferative activity against human NCI-H322M cells assessed as cell growth inhibition at 10 uM incubated for 48 hrs by SRB assay relative to control
[3] = tested on: NCI-H460; assay: Antiproliferative activity against human NCI-H460 cells assessed as cell growth inhibition at 10 uM incubated for 48 hrs by SRB assay relative to control
[4] = tested on: NCI-H522; assay: Antiproliferative activity against human NCI-H522 cells assessed as cell growth inhibition at 10 uM incubated for 48 hrs by SRB assay relative to control; method in brief: as §1
[5] = tested on: HCC 2998; assay: Antiproliferative activity against human HCC 2998 cells assessed as cell growth inhibition at 10 uM incubated for 48 hrs by SRB assay relative to control
[6] = tested on: HCT-15; assay: Antiproliferative activity against human HCT-15 cells assessed as cell growth inhibition at 10 uM incubated for 48 hrs by SRB assay relative to control
[7] = tested on: HT-29; assay: Antiproliferative activity against human HT-29 cells assessed as cell growth inhibition at 10 uM incubated for 48 hrs by SRB assay relative to control; method in brief: as §1
[8] = tested on: SF-268; assay: Antiproliferative activity against human SF-268 cells assessed as cell growth inhibition at 10 uM incubated for 48 hrs by SRB assay relative to control
[9] = tested on: SF-295; assay: Antiproliferative activity against human SF-295 cells assessed as cell growth inhibition at 10 uM incubated for 48 hrs by SRB assay relative to control; method in brief: as §1
[10] = tested on: SF-539; assay: Antiproliferative activity against human SF-539 cells assessed as cell growth inhibition at 10 uM incubated for 48 hrs by SRB assay relative to control; method in brief: as §1
[11] = tested on: SNB-75; assay: Antiproliferative activity against human SNB-75 cells assessed as cell growth inhibition at 10 uM incubated for 48 hrs by SRB assay relative to control
Method in brief: (§2)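 Cells pre-incubated 24 h at 37°C, 5% CO2, then exposed to compound (DMSO stock diluted in medium with 50 µg/mL gentamicin) for 48 h. Adherent cells fixed with cold TCA (final 10%, 60 min, 4°C); suspension cells fixed with 16% TCA final. Stained with 0.4% SRB in 1% acetic acid for 10 min, dye solubilized in 10 mM Trizma base, absorbance read at 515 nm. Growth calculated against time-zero and untreated control plates.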

[12] = tested on: LOX IMVI; assay: Antiproliferative activity against human LOX IMVI cells assessed as cell growth inhibition at 10 uM incubated for 48 hrs by SRB assay relative to control
[13] = tested on: M14; assay: Antiproliferative activity against human M14 cells assessed as cell growth inhibition at 10 uM incubated for 48 hrs by SRB assay relative to control; method in brief: as §1
[14] = tested on: MDA-MB-435; assay: Antiproliferative activity against human MDA-MB-435 cells assessed as cell growth inhibition at 10 uM incubated for 48 hrs by SRB assay relative to control
[15] = tested on: SK-MEL-2; assay: Antiproliferative activity against human SK-MEL-2 cells assessed as cell growth inhibition at 10 uM incubated for 48 hrs by SRB assay relative to control; method in brief: as §1
[16] = tested on: UACC-257; assay: Antiproliferative activity against human UACC-257 cells assessed as cell growth inhibition at 10 uM incubated for 48 hrs by SRB assay relative to control; method in brief: as §2
[17] = tested on: OVCAR-3; assay: Antiproliferative activity against human OVCAR-3 cells assessed as cell growth inhibition at 10 uM incubated for 48 hrs by SRB assay relative to control; method in brief: as §1
[18] = tested on: NCI/ADR-RES; assay: Antiproliferative activity against human NCI-ADR-RES cells assessed as cell growth inhibition at 10 uM incubated for 48 hrs by SRB assay relative to control
[19] = tested on: 786-0; assay: Antiproliferative activity against human 786-0 cells assessed as cell growth inhibition at 10 uM incubated for 48 hrs by SRB assay relative to control
[20] = tested on: A498; assay: Antiproliferative activity against human A498 cells assessed as cell growth inhibition at 10 uM incubated for 48 hrs by SRB assay relative to control; method in brief: as §1
[21] = tested on: CAKI-1; assay: Antiproliferative activity against human CAKI-1 cells assessed as cell growth inhibition at 10 uM incubated for 48 hrs by SRB assay relative to control
[22] = tested on: RXF 393; assay: Antiproliferative activity against human RXF 393 cells assessed as cell growth inhibition at 10 uM incubated for 48 hrs by SRB assay relative to control; method in brief: as §1
[23] = tested on: SN12C; assay: Antiproliferative activity against human SN12C cells assessed as cell growth inhibition at 10 uM incubated for 48 hrs by SRB assay relative to control
[24] = tested on: TK-10; assay: Antiproliferative activity against human TK-10 cells assessed as cell growth inhibition at 10 uM incubated for 48 hrs by SRB assay relative to control; method in brief: as §2
[25] = tested on: PC-3; assay: Antiproliferative activity against human PC-3 cells assessed as cell growth inhibition at 10 uM incubated for 48 hrs by SRB assay relative to control
[26] = tested on: DU-145; assay: Antiproliferative activity against human DU-145 cells assessed as cell growth inhibition at 10 uM incubated for 48 hrs by SRB assay relative to control
[27] = tested on: MCF7; assay: Antiproliferative activity against human MCF7 cells assessed as cell growth inhibition at 10 uM incubated for 48 hrs by SRB assay relative to control
[28] = tested on: Hs-578T; assay: Antiproliferative activity against human Hs-578T cells assessed as cell growth inhibition at 10 uM incubated for 48 hrs by SRB assay relative to control; method in brief: as §1
[29] = tested on: BT-549; assay: Antiproliferative activity against human BT-549 cells assessed as cell growth inhibition at 10 uM incubated for 48 hrs by SRB assay relative to control
[30] = tested on: NCI-H226; assay: Antiproliferative activity against human NCI-H226 cells assessed as cell growth inhibition at 10 uM incubated for 48 hrs by SRB assay relative to control; method in brief: as §1
[31] = tested on: HOP-92; assay: Antiproliferative activity against human HOP-92 cells assessed as cell growth inhibition at 10 uM incubated for 48 hrs by SRB assay relative to control; method in brief: as §1
[32] = tested on: HOP-62; assay: Antiproliferative activity against human HOP-62 cells assessed as cell growth inhibition at 10 uM incubated for 48 hrs by SRB assay relative to control
[33] = tested on: RPMI-8226; assay: Antiproliferative activity against human RPMI-8226 cells assessed as cell growth inhibition at 10 uM incubated for 48 hrs by SRB assay relative to control
[34] = tested on: CCRF-CEM; assay: Antiproliferative activity against human CCRF-CEM cells assessed as cell growth inhibition at 10 uM incubated for 48 hrs by SRB assay relative to control; method in brief: as §1

Structure (SMILES)	inhibition of growth at 10 µM [1] [%]	inhibition of growth at 10 µM [2] [%]	inhibition of growth at 10 µM [3] [%]	inhibition of growth at 10 µM [4] [%]	inhibition of growth at 10 µM [5] [%]	inhibition of growth at 10 µM [6] [%]	inhibition of growth at 10 µM [7] [%]	inhibition of growth at 10 µM [8] [%]	inhibition of growth at 10 µM [9] [%]	inhibition of growth at 10 µM [10] [%]	inhibition of growth at 10 µM [11] [%]	inhibition of growth at 10 µM [12] [%]	inhibition of growth at 10 µM [13] [%]	inhibition of growth at 10 µM [14] [%]	inhibition of growth at 10 µM [15] [%]	inhibition of growth at 10 µM [16] [%]	inhibition of growth at 10 µM [17] [%]	inhibition of growth at 10 µM [18] [%]	inhibition of growth at 10 µM [19] [%]	inhibition of growth at 10 µM [20] [%]	also measured
Cc1nc2c(cnn2-c2ccccc2)c(=O)n1-c1ccc(NC(=O)c2ccc([N+](=O)[O-])cc2)cc1	< 15	17.2	26.4	38.9	< 15	28.6	21.6	< 15	56.3	18.7	32.9	34.1	24.6	33.6	29.3	50.8	< 15	47.2	16.3	19.6	inhibition of growth at 10 µM [21]: 31.5%; inhibition of growth at 10 µM [22]: 26.4%; inhibition of growth at 10 µM [23]: 29%; inhibition of growth at 10 µM [24]: 31.5%; inhibition of growth at 10 µM [25]: 33.7%; inhibition of growth at 10 µM [26]: 21%; inhibition of growth at 10 µM [27]: 56.7%; inhibition of growth at 10 µM [28]: 23.1%; inhibition of growth at 10 µM [29]: 48.8%; inhibition of growth at 10 µM [30]: 50.8%; inhibition of growth at 10 µM [31]: < 15%; inhibition of growth at 10 µM [32]: < 15%; inhibition of growth at 10 µM [33]: 47.7%; inhibition of growth at 10 µM [34]: 52.5%
Cc1nc2c(cnn2-c2ccccc2)c(=O)n1-c1ccc(N)cc1	< 15	< 15	16.8	< 15	< 15	< 15	< 15	17.4	27.1	19.4	28.1	18.5	< 15	22.9	17.8	34.3	< 15	< 15	< 15	16.8	inhibition of growth at 10 µM [21]: 31.7%; inhibition of growth at 10 µM [22]: < 15%; inhibition of growth at 10 µM [23]: 21.1%; inhibition of growth at 10 µM [24]: 21.8%; inhibition of growth at 10 µM [25]: 18%; inhibition of growth at 10 µM [26]: 17.3%; inhibition of growth at 10 µM [27]: 37.6%; inhibition of growth at 10 µM [28]: 21.4%; inhibition of growth at 10 µM [29]: 31.2%; inhibition of growth at 10 µM [30]: 18%; inhibition of growth at 10 µM [31]: < 15%; inhibition of growth at 10 µM [32]: 16.2%; inhibition of growth at 10 µM [33]: 48.2%; inhibition of growth at 10 µM [34]: 21%
Cc1nc2c(cnn2-c2ccccc2)c(=O)n1-c1ccc(/N=C2\C(=O)Nc3ccccc32)cc1	< 15	< 15	< 15	16.8	< 15	15.7	< 15	< 15	24.7	20.9	< 15	18.3	18.8	< 15	< 15	29.3	24.3	< 15	< 15	< 15	inhibition of growth at 10 µM [21]: 31.7%; inhibition of growth at 10 µM [22]: 29%; inhibition of growth at 10 µM [23]: 37.3%; inhibition of growth at 10 µM [24]: < 15%; inhibition of growth at 10 µM [25]: 24%; inhibition of growth at 10 µM [26]: < 15%; inhibition of growth at 10 µM [27]: 33.7%; inhibition of growth at 10 µM [28]: 17.6%; inhibition of growth at 10 µM [29]: 22.1%; inhibition of growth at 10 µM [30]: 24.7%; inhibition of growth at 10 µM [31]: 17.6%; inhibition of growth at 10 µM [32]: < 15%; inhibition of growth at 10 µM [33]: 36.5%; inhibition of growth at 10 µM [34]: 37.8%
